Laboratory results taken from ChEMBL document CHEMBL1671679, “Lack of pharmacokinetic interaction between amdoxovir and reduced- and standard-dose zidovudine in HIV-1-infected individuals” (Antimicrob Agents Chemother, 2010).

Assays:
Homo sapiens [1] = assay: Ratio of AUC (0 to 12 hrs) in HIV-1 infected patient at 500 mg, po bid on day 10 coadministered with 200 mg, po bid zidovudine to AUC (0 to 12 hrs) in HIV-1 infected patient at 500 mg, po bid on day 1 coadministered with 200 mg, po bid zidovudine; assay type: ADME, organism-based; conditions: in vivo
Outline: (§1)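 Untreated Hispanic HIV-1-infected adults (viral load ≥5,000 copies/ml, CD4 ≥200 cells/mm3). Blood was drawn into DCF-containing EDTA tubes on day 1 (0–12 h) and on day 10 (0–48 h post last dose), then stored at −80°C. Plasma was methanol-extracted with an internal standard and run by LC-MS/MS (2–3,000 ng/ml AMDX/DXG; 2–5,000 ng/ml ZDV). Noncompartmental analysis assumed extravascular input; τ = 12 h; geometric means reported; accumulation was taken as AUCτ day 10/day 1.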

[2] = Half life in HIV-1 infected patient at 500 mg, po bid on day 10 coadministered with 200 mg, po bid zidovudine by LC-MS/MS analysis; assay type: ADME, organism-based; conditions: human, in vivo; outline: as §1
[3] = Half life in HIV-1 infected patient at 500 mg, po bid on day 10 coadministered with 300 mg, po bid zidovudine by LC-MS/MS analysis; assay type: ADME, organism-based; conditions: human, in vivo; outline: as §1
Homo sapiens [4] = assay: Ratio of AUC (0 to 12 hrs) in HIV-1 infected patient at 500 mg, po bid on day 10 to AUC (0 to 12 hrs) in HIV-1 infected patient at 500 mg, po bid on day 1; assay type: ADME, organism-based; conditions: in vivo; outline: as §1
[5] = AUC (0 to 12 hrs) in HIV-1 infected patient at 500 mg, po bid on day 10 by LC-MS/MS analysis; assay type: ADME, organism-based; parameters: dose 500 mg, time < 12 hr, route oral; conditions: human, plasma; outline: as §1
[6] = Cmax in HIV-1 infected patient at 500 mg, po bid on day 10 by LC-MS/MS analysis; assay type: ADME, organism-based; parameters: dose 500 mg, route oral; conditions: human, in vivo; outline: as §1
[7] = Cmax in HIV-1 infected patient at 500 mg, po bid on day 10 coadministered with 200 mg, po bid zidovudine by LC-MS/MS analysis; assay type: ADME, organism-based; parameters: dose 500 mg, route oral; conditions: human, in vivo; outline: as §1
Homo sapiens [8] = assay: Ratio of AUC (0 to 12 hrs) in HIV-1 infected patient at 500 mg, po bid on day 10 coadministered with 300 mg, po bid zidovudine to AUC (0 to 12 hrs) in HIV-1 infected patient at 500 mg, po bid on day 1 coadministered with 300 mg, po bid zidovudine; assay type: ADME, organism-based; conditions: in vivo; outline: as §1
[9] = Tmax in HIV-1 infected patient at 500 mg, po bid on day 10 coadministered with 300 mg, po bid zidovudine by LC-MS/MS analysis; assay type: ADME, organism-based; conditions: human, in vivo
Outline: (§2)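 Treatment-naive Hispanic HIV-1-infected adults (≥5,000 RNA copies/ml, CD4 ≥200 cells/mm3). Blood drawn after first dose on day 1 (0–12 h) and after last dose on day 10 (0–48 h) into DCF-containing EDTA tubes to block ex vivo deamination, centrifuged, plasma stored −80°C. Methanol extraction with internal standard, LC-MS/MS (linear 2–3,000 ng ml−1 for AMDX and DXG). Noncompartmental analysis assuming extravascular input; geometric means reported.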

[10] = Tmax in HIV-1 infected patient at 500 mg, po bid on day 10 by LC-MS/MS analysis; assay type: ADME, organism-based; conditions: human, in vivo; outline: as §2
[11] = Tmax in HIV-1 infected patient at 500 mg, po bid on day 10 coadministered with 200 mg, po bid zidovudine by LC-MS/MS analysis; assay type: ADME, organism-based; conditions: human, in vivo; outline: as §2
[12] = AUC (0 to 12 hrs) in HIV-1 infected patient at 500 mg, po bid on day 10 coadministered with 200 mg, po bid zidovudine by LC-MS/MS analysis; assay type: ADME, organism-based; parameters: dose 500 mg, time < 12 hr, route oral; conditions: human, plasma; outline: as §1
[13] = Cmax in HIV-1 infected patient at 500 mg, po bid on day 1 by LC-MS/MS analysis; assay type: ADME, organism-based; parameters: dose 500 mg, route oral; conditions: human, in vivo; outline: as §1
[14] = Half life in HIV-1 infected patient at 500 mg, po bid on day 1 by LC-MS/MS analysis; assay type: ADME, organism-based; conditions: human, in vivo; outline: as §1
[15] = Apparent oral clearance in HIV-1 infected patient at 500 mg, po bid on day 10 by LC-MS/MS analysis; assay type: ADME, organism-based; conditions: human, in vivo; outline: as §1
Homo sapiens [16] = assay: Tmax in HIV-1 infected patient assessed as beta-D-dioxolane guanosine level at 500 mg, po bid on day 1 by LC-MS/MS analysis; assay type: ADME, organism-based; conditions: in vivo; outline: as §1
[17] = Half life in HIV-1 infected patient at 500 mg, po bid on day 10 by LC-MS/MS analysis; assay type: ADME, organism-based; conditions: human, in vivo; outline: as §1
[18] = AUC (0 to 12 hrs) in HIV-1 infected patient at 500 mg, po bid on day 10 coadministered with 300 mg, po bid zidovudine by LC-MS/MS analysis; assay type: ADME, organism-based; parameters: dose 500 mg, time < 12 hr, route oral; conditions: human, plasma; outline: as §1
[19] = Cmax in HIV-1 infected patient at 500 mg, po bid on day 10 coadministered with 300 mg, po bid zidovudine by LC-MS/MS analysis; assay type: ADME, organism-based; parameters: dose 500 mg, route oral; conditions: human, in vivo; outline: as §1
[20] = Apparent oral clearance in HIV-1 infected patient at 500 mg, po bid on day 10 coadministered with 300 mg, po bid zidovudine by LC-MS/MS analysis; assay type: ADME, organism-based; conditions: human, in vivo; outline: as §1
[21] = Tmax in HIV-1 infected patient at 500 mg, po bid on day 1 by LC-MS/MS analysis; assay type: ADME, organism-based; conditions: human, in vivo; outline: as §2
[22] = Apparent oral clearance in HIV-1 infected patient at 500 mg, po bid on day 10 coadministered with 200 mg, po bid zidovudine by LC-MS/MS analysis; assay type: ADME, organism-based; conditions: human, in vivo; outline: as §1
[23] = Tmax in HIV-1 infected patient on day 10 by LC-MS/MS analysis; assay type: ADME, organism-based; conditions: human, in vivo
Outline: (§3)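 Untreated Hispanic HIV-infected adults (VL ≥5,000 copies/ml, CD4 ≥200 cells/mm3) dosed orally b.i.d. for 10 days. Methanol extraction with internal standard, then LC-MS/MS for ZDV. Noncompartmental steady-state Tmax reported as geometric mean.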

[24] = Drug level in HIV-1 infected patient urine on day 10 by LC-MS/MS analysis; assay type: ADME; conditions: human, read-out: Drug uptake
Outline: (§4)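 At steady state (day 10), urine collected over one 12-h dose interval was analyzed by LC-MS/MS for AMDX, DXG, ZDV and ZDV-5′-O-glucuronide. Samples were diluted 100-fold, and the assay was linear from 1 to 500 μg/ml. Results are expressed as percentage of the dose recovered as each analyte (geometric means). Subjects were untreated HIV-1-infected adults.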

Homo sapiens [25] = species: Homo sapiens; assay: Ratio of AUC (0 to 12 hrs) in HIV-1 infected patient on day 10 to AUC ( 0 to 12 hrs) in HIV-1 infected patient on day 1; assay type: ADME, organism-based; conditions: in vivo
Outline: (§5)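 Untreated Hispanic HIV-infected adults (VL ≥5,000 copies/ml, CD4 ≥200 cells/mm3) dosed orally b.i.d. Plasma sampled 0–12 h after first dose (day 1) and 0–48 h after last dose (day 10) into DCF-containing EDTA tubes, stored −80°C. ZDV measured by validated LC-MS/MS (linear 2–5,000 ng/ml). Noncompartmental analysis assuming extravascular input. Accumulation taken as AUCτ (τ = 12 h) day 10 / AUCτ day 1, as geometric means.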

[26] = Apparent oral clearance in HIV-1 infected patient at 200 mg, po bid on day 10 coadministered with 500 mg, po bid amdoxovir by LC-MS/MS analysis; assay type: ADME, organism-based; conditions: human, in vivo; outline: as §1
[27] = Half life in HIV-1 infected patient at 200 mg, po bid on day 10 coadministered with 500 mg, po bid amdoxovir by LC-MS/MS analysis; assay type: ADME, organism-based; conditions: human, in vivo; outline: as §1
[28] = Tmax in HIV-1 infected patient at 300 mg, po bid on day 10 coadministered with 500 mg, po bid amdoxovir by LC-MS/MS analysis; assay type: ADME, organism-based; conditions: human, in vivo; outline: as §3
[29] = Drug level in HIV-1 infected patient urine at 300 mg, po bid on day 10 coadministered with 500 mg, po bid amdoxovir by LC-MS/MS analysis; assay type: ADME, organism-based; conditions: human, read-out: Drug uptake; outline: as §4
[30] = Drug level in HIV-1 infected patient urine assessed as zidovudine-5-O-glucoronide level at 200 mg, po bid on day 10 coadministered with 500 mg, po bid amdoxovir by LC-MS/MS analysis; assay type: ADME, organism-based; conditions: human, in vivo; outline: as §4
[31] = Drug level in HIV-1 infected patient urine on day 10 assessed as zidovudine-5-O-glucoronide level by LC-MS/MS analysis; assay type: ADME; conditions: human, in vivo; outline: as §4
Homo sapiens [32] = assay: Ratio of AUC (0 to 12 hrs) in HIV-1 infected patient at 200 mg, po bid on day 10 coadministered with 500 mg, po bid amdoxovir to AUC (0 to 12 hrs) in HIV-1 infected patient at 200 mg, po bid on day 1 coadministered with 500 mg, po bid amdoxovir; assay type: ADME, organism-based; conditions: in vivo; outline: as §5
[33] = Drug level in HIV-1 infected patient urine at 200 mg, po bid on day 10 coadministered with 500 mg, po bid amdoxovir by LC-MS/MS analysis; assay type: ADME, organism-based; conditions: human, read-out: Drug uptake; outline: as §4
[34] = Drug level in HIV-1 infected patient urine assessed as zidovudine-5-O-glucoronide level at 300 mg, po bid on day 10 coadministered with 500 mg, po bid amdoxovir by LC-MS/MS analysis; assay type: ADME, organism-based; conditions: human, in vivo; outline: as §4
[35] = Half life in HIV-1 infected patient at 300 mg, po bid on day 10 coadministered with 500 mg, po bid amdoxovir by LC-MS/MS analysis; assay type: ADME, organism-based; conditions: human, in vivo; outline: as §1
[36] = Half life in HIV-1 infected patient on day 10 by LC-MS/MS analysis; assay type: ADME, organism-based; conditions: human, in vivo; outline: as §1
Homo sapiens [37] = assay: Ratio of AUC (0 to 12 hrs) in HIV-1 infected patient at 300 mg, po bid on day 10 coadministered with 500 mg, po bid amdoxovir to AUC (0 to 12 hrs) in HIV-1 infected patient at 300 mg, po bid on day 1 coadministered with 500 mg, po bid amdoxovir; assay type: ADME, organism-based; conditions: in vivo; outline: as §5
[38] = Apparent oral clearance in HIV-1 infected patient on day 10 by LC-MS/MS analysis; assay type: ADME, organism-based; conditions: human, in vivo; outline: as §1
[39] = Tmax in HIV-1 infected patient at 200 mg, po bid on day 10 coadministered with 500 mg, po bid amdoxovir by LC-MS/MS analysis; assay type: ADME, organism-based; conditions: human, in vivo; outline: as §3
[40] = Apparent oral clearance in HIV-1 infected patient at 300 mg, po bid on day 10 coadministered with 500 mg, po bid amdoxovir by LC-MS/MS analysis; assay type: ADME, organism-based; conditions: human, in vivo; outline: as §1

For Nc1nc(N)c2ncn([C@H]3CO[C@@H](CO)O3)c2n1 [AMDOXOVIR], the “Ratio AUC” value (Homo sapiens [1]) was 0.99, the half-life [2] was 1.7 h and the half-life [3] was 1.1 h. The “Ratio AUC” value (Homo sapiens [4]) was 0.95, the AUC at 12 h [5] was 1330 ng·h/mL and the Cmax [6] was 499 ng/mL. The Cmax [7] was 649 ng/mL, the “Ratio AUC” value (Homo sapiens [8]) was 0.67 and the Tmax [9] was 2.5 h. For the same molecule, the Tmax [10] was 2 h, the Tmax [11] was 2.5 h and the AUC at 12 h [12] was 1730 ng·h/mL. For the same molecule, the Cmax [13] was 514 ng/mL, the half-life [14] was 1.3 h and the CL/F [15] was 91.5 mL/min/kg. For the same molecule, the Tmax (Homo sapiens [16]) was 1 h, the half-life [17] was 1.4 h and the AUC at 12 h [18] was 2090 ng·h/mL. For the same molecule, the Cmax [19] was 714 ng/mL, the CL/F [20] was 63.5 mL/min/kg and the Tmax [21] was 1 h. It also gave a CL/F [22] of 74.7 mL/min/kg.

In the case of Cc1cn([C@H]2C[C@H](N=[N+]=[N-])[C@@H](CO)O2)c(=O)[nH]c1=O [ZIDOVUDINE], the Tmax [23] is reported as 0.5 h, the dose excreted [24] is reported as 6.24% and the “Ratio AUC” value (Homo sapiens [25]) is reported as 1.21. It also gave a CL/F [26] of 39 mL/min/kg, a half-life [27] of 2.5 h and a Tmax [28] of 0.5 h. It also gave a dose excreted [29] of 6.74%, a Drug uptake [30] of 61.87% and a Drug uptake [31] of 61.15%. The “Ratio AUC” value (Homo sapiens [32]) was 1.04, the dose excreted [33] was 5.88% and the Drug uptake [34] was 62.89%. The half-life [35] was 2.4 h, the half-life [36] was 2.2 h and the “Ratio AUC” value (Homo sapiens [37]) was 0.86. The CL/F [38] was 23.2 mL/min/kg, the Tmax [39] was 0.5 h and the CL/F [40] was 30 mL/min/kg.
